# Shown are actives, neighbours in structure and some others; about 2.9% of the full set was active somewhere.
# CendR NRP1 mod = alters CendR peptide binding to human NRP-1; hit rate 0.85% among 360,000; FAM-RPARPAR peptide binding to NRP-1, fluorescence polarization; inhibition, % at 25 µM;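 active = inhibition or corrected inhibition above about 18%, plus a signal ratio from 0.5 to 1.5, limit read from the data, passing the limit was not always enough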
# Tn6 DDE FP = DD(E)-Tn6 binding inhibition, primary FP screen. P02675. Fibrin DD(E) TRITC-Tn6 fluorescence polarization displacement. inhibition, % at 8.3 µM. hit rate 0.21% among 370,000. AID 720509;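 active = inhibition above a per-campaign cutoff: mean of compounds within control limits plus 3 SD, cut at about 15% in these data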;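 note: 0% = median of all compound wells on the plate and 100% = blocking peptide control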
# Tn7 DDE FP = DD(E)-Tn7 binding inhibition, primary FP screen; FP displacement of FITC-Tn7 peptide from fibrin DD(E); 0% = median of compound wells per plate; inhibition, % at 8.3 µM; hit rate 0.13% among 370,000; AID 720508;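 active = inhibition above the mean of compounds falling within the control limits plus 3 SD of them, cut at about 14% in these data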;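 note: 0% = plate median of compound wells and 100% = 10 µM Aha-Tn7 peptide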
#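 Also added: labelled Tn7 tracer, 0.1 µM; Assay system: human fibrin DD(E) protein; Amount: 2 µM fibrin DD(E); Schedule: 10 min compound pre-incubation, 3 h probe incubation at room temperature; Repeats: one replicate per compound; Read-out basis: percent inhibition; Measured by: fluorescence polarization of the labelled Tn7 tracer.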
# proKLK7 act = proKLK7 (human) activation, primary screen; activation, % at 7 µM; hit rate 0.9% among 370,000; purified proKLK7, EDANS-DABCYL substrate fluorescence; 100% is mature enzyme control, 0% vehicle; AID 652039;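 active = activation above the mean of all tested compounds plus 3 SD, computed per campaign excluding outliers beyond control limits, cut at about 13% in these data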
# Target sequence (P49862 whole entry, looked up): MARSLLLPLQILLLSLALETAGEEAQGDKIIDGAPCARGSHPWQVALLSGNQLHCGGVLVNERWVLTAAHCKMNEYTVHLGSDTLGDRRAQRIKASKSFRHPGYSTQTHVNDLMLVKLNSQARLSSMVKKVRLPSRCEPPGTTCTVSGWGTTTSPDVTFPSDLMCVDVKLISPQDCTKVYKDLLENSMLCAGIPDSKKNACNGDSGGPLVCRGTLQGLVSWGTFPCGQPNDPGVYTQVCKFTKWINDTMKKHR
# CRFR2-BP ag = CRF-BP/CRF-R2 complex agonism. activation, % at 13.2 µM. hit rate 0.46% among 350,000. HEK293 CRF-R2/CRF-BP, calcium dye fluorescence (FLIPR); percent of saturating CRF peptide response;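 active = activation of at least 50%, plus an integration ratio under a set limit after plate pattern correction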;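 note: plate controls were neutral control wells without compound for no effect and CRF at EC100 for full effect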
# CRFBP-R2 block = CRF-BP/CRF-R2 complex antagonism; HEK293 CRF-R2/CRF-BP, CRF-induced calcium fluorescence; inhibition, % at 11.8 µM; hit rate 0.59% among 350,000;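 active = inhibition of the ligand-induced calcium signal above about 50% at the single tested concentration, limit read from the data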
# Tn7 DDE conf = confirmation of inhibitors of Tn7 binding to human fibrin DD(E). shares compounds with Tn7 DDE FP. FP displacement of TRITC-Tn7 peptide from DD(E); 0% set at plate's compound-well median. inhibition, % at 8.3 µM. hit rate 5% among 460;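 active = inhibition above the campaign cutoff, the mean of compounds within control limits plus 3 SD, cut at about 14% in these data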;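 note: 100% = median FP of high control wells holding Aha-Tn7 inhibitor peptide; displacers lower polarization since freed probe rises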
# Tn7 DDE ctr = counter-screen hit for Tn7 peptide-fibrin DD(E) binding disruption | shares compounds with Tn7 DDE FP | TRITC-Tn7 probe displacement, fluorescence polarization | inhibition, % at 8.3 µM | hit rate 3% among 460 | AID 720633;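 active = inhibition above the cutoff, the mean of compounds lying between the control bounds plus 3 SD of those compounds, cut at about 17% in these data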;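 note: 0% = median of compound sample wells and 100% = excess unlabeled Aha-Tn7 peptide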
# Active calls of the source: *; · = no result given.
SMILES,CendR NRP1 mod,Tn6 DDE FP,Tn7 DDE FP,proKLK7 act,CRFR2-BP ag,CRFBP-R2 block,Tn7 DDE conf,Tn7 DDE ctr
CCOC(=O)c1sc2nc3n(c(=O)c2c1C)CCC3,-9.7,8.0,15.0*,0.3,3.5,6.7,2.8,1.8
COCC#Cc1ccc(CC[C@H]2O[C@H]3CC[C@@H](CO)O[C@H]3C[C@H]2n2cc(C3CC3)nn2)cc1,·,-1.4,-4.6,0.1,·,·,·,·
CCC1(c2ccccc2)NC(=O)N(CC(=O)Nc2ccc(OC)nc2)C1=O (stereo not drawn),107.3,-1.5,22.1*,0.7,93.1*,-61.9,5.2,-4.0
O=C(CCl)NC(Cc1ccccc1)c1ccccc1 (stereo not drawn),-9.5,5.1,14.7*,-0.2,-0.9,6.9,-5.3,-7.3
CCNS(=O)(=O)c1ccc(CCC(=O)Nc2ccc3c(c2)OCCO3)cc1,-1.3,3.3,15.3*,-0.1,-0.6,5.1,0.9,-5.8
O=C(c1cccc(F)c1)N1CCCC(c2nc(-c3cccs3)no2)C1 (stereo not drawn),·,0.0,15.3*,-0.4,·,·,2.8,-1.7
CCC(=O)NNC(=S)NC(=O)c1ccc(C)cc1,2.9,-2.3,0.0,-0.7,4.4,-29.2,·,·
O=C(O)CSc1cccc2cccnc12,-24.9,-0.7,-5.5,-3.9,12.1,4.0,·,·
CCOC(=O)NC(=O)C(/C=N/c1sccc1C(=O)OC)=C(\C)O,-7.1,0.6,29.1*,0.3,30.5,-6.2,-4.2,-8.3
COC(=O)c1ccc(C2NC(=O)CCC2[N+](=O)[O-])cc1 (stereo not drawn),2.3,-9.5,14.1*,-0.5,0.5,-9.3,3.2,-9.9
CC(O)(c1cccnc1)c1nc(-c2ccoc2)cs1 (stereo not drawn),15.0,0.2,-0.5,-0.2,·,·,·,·
C=CCN1[C@H](C)COc2cc(F)ccc2S1(=O)=O,·,9.5,-4.1,-0.4,·,·,·,·
Cc1ccc(NC(=O)c2cc(Cl)ccc2[N+](=O)[O-])cc1C,-4.8,-2.8,0.0,0.1,-1.2,22.4,·,·
COc1ccc(C2C(C(=O)N3CCOCC3)CC(=O)N2c2ccc(OC)cc2)cc1 (stereo not drawn),·,-1.9,-0.3,0.0,·,·,·,·
FC(F)(F)c1cc(CNC2CCC23CCC(c2ccccc2)CC3)ccc1Cl (stereo not drawn),·,-10.7,6.8,·,·,·,·,·
CCc1ccc(C(=O)N2CCN(c3ccc(F)cc3)CC2)s1,0.4,3.8,16.3*,-0.1,-6.2,-4.3,3.4,3.4
COc1ccc(OC)c(NC(=O)c2ccc(-c3cccs3)cc2)c1,3.0,-6.6,14.8*,-11.7,-0.5,13.6,7.2,2.5
Cc1ccc(C2=N/C(=C\c3coc4ccccc4c3=O)C(=O)O2)cc1,·,-4.2,0.0,-0.4,·,·,·,·
Cc1ccc(Cn2cc(CN3[C@@H](Cc4ccccc4)COc4cc(Br)ccc4S3(=O)=O)nn2)cc1,·,5.1,5.3,0.4,·,·,·,·
COc1ccccc1NS(=O)(=O)c1cc(Cl)ccc1OC,-8.8,4.5,13.8*,-0.1,-0.7,-2.7,10.4,7.4
O=C(NCCCC1CCCC1)C1CCC(=O)N(Cc2ccc(Cl)cc2)C1 (stereo not drawn),5.7,-3.6,14.2*,0.1,-1.2,2.6,7.8,2.9
CCOC(=O)C1=CCN(S(=O)(=O)c2cccc(Cl)c2)C1c1cccc(Cl)c1 (stereo not drawn),·,-0.8,15.6*,-0.7,·,·,-4.6,-9.1
O=C1CC(N(O)c2ccccc2)C(=O)N1Cc1ccccc1 (stereo not drawn),-15.7,-8.8,1.4,0.5,-1.1,-2.6,·,·
O=C(NNC(=O)c1ccccc1-n1cccc1)c1cncc(Br)c1,4.7,0.2,16.3*,0.8,-0.2,-1.7,6.7,1.6
O=C(CN1CCN(c2ccccn2)CC1)N(c1ccccc1)c1ccc2ccccc2c1,0.2,-3.6,14.6*,0.2,1.0,-4.3,-1.3,-6.1
SMILES,CendR NRP1 mod,Tn6 DDE FP,Tn7 DDE FP,proKLK7 act,CRFR2-BP ag,CRFBP-R2 block,Tn7 DDE conf,Tn7 DDE ctr
Cc1ccccc1NC(=O)N(C)[C@H]1C[C@H]2c3[nH]c4c(-c5ccc6c(c5)OCO6)cccc4c3CCN2C[C@H]1[C@H](C)O,·,9.1,3.1,-0.1,·,·,·,·
CC(C)(C)NC(=O)NC(=O)COC(=O)c1ccc(OC(F)(F)F)cc1,-3.7,3.0,13.9*,-0.6,-0.7,-8.0,1.3,-10.0
Cc1ccc(NC(=O)CSc2nnc(-c3ccccc3F)n2-c2ccccc2)c(C)c1,·,-3.3,0.2,0.0,·,·,·,·
O=C(COCc1ccccc1)N1CC[C@H]2[C@H](CCCN2Cc2ccc(F)cc2)C1,·,2.5,-0.5,-0.4,·,·,·,·
O=C(Nc1ccc(F)cc1F)Nc1sccc1-c1nc2ccccc2s1,-21.9,-0.8,15.3*,-15.7,-0.1,-21.3,8.1,1.2
C=CCNS(=O)(=O)c1ccc(OCC(=O)OC)cc1,-0.4,-1.5,15.6*,0.5,-2.6,-11.9,-6.5,-8.1
CCOC(=O)Cn1cc(CN2C(C(=O)OC)CN(C3CCCC3)CCS2(=O)=O)nn1 (stereo not drawn),·,-3.8,-7.3,-0.7,·,·,·,·
COc1ccc(N=Nc2nc3cc(Br)c(Br)cc3n2C)c(OC)c1,53.1,-0.1,27.6*,-0.3,41.3,-34.3,11.2,-3.3
CC(C)c1ccc(OCCCN2CCC(C(O)(c3ccccc3)c3ccccc3)CC2)cc1,·,6.2,-3.4,0.7,·,·,·,·
CCCCn1c(=O)cc(C)n(-c2ccccc2)c1=O,2.1,-2.9,-1.0,0.1,-1.4,3.7,·,·
O=C(N/C(C(=O)N1CCOCC1)=C(\Sc1ncccn1)c1ccccc1)c1ccccc1,-1.8,9.2,14.8*,2.6,-3.9,-2.8,1.8,-0.9
COc1ccc(-c2cc(-c3nnc(SCC(=O)Nc4ccccc4-c4ccccc4)n3N)[nH]n2)cc1,·,-11.0,4.4,0.6,·,·,·,·
COC(=O)[C@@H](C)NC(=O)C(Cc1ccc2c(c1)OCO2)NC(C)=O (stereo partly drawn),·,-5.4,-1.1,-0.2,·,·,·,·
CN(C)S(=O)(=O)N1CCC(Oc2ccc(C(=O)NCc3cnn(C)c3)cc2)CC1,2.8,-0.6,14.1*,0.5,1.9,-4.0,6.7,0.2
CCn1c2ccccc2c2cc(NC(=O)COC(=O)c3cccc(F)c3)ccc21,·,7.0,1.0,0.1,·,·,·,·
CCN(CC)S(=O)(=O)c1cccc(C(=O)N/N=C2\CCCC(=O)C2)c1,-11.5,7.9,25.3*,-1.1,1.2,1.2,1.4,2.5

# Screening results deposited in PubChem by several laboratories.
